Screens: PubChem BioAssay, Sanford-Burnham Center for Chemical Genomics
Rows were chosen to be rich in hits. Some 3.9% of all compounds tested hit in one or more screens of this group.
UPR CHOP act: activators of apoptotic arm of unfolded protein response (CHOP). CHO-CHOP luciferase reporter, UPR activation, luminescence; percent of tunicamycin response over DMSO baseline. activation, % at 10 µM. 330,000 compounds, 0.34% hits. AID 449763;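 active means at 10 µM dose, activation of 40% or more, normalized to positive control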;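 further: 100% = tunicamycin at 10 µg/mL and 0% = DMSO alone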
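System: CHO-CHOP luciferase reporter cell line | Buffer or medium: F12 medium containing 10% fetal bovine serum | Doses: One dose, 10 µM in 0.5% DMSO | Times: 6 h compound exposure at 37 °C after overnight seeding | Signal: Luciferase luminescence | Read-out: % activation vs tunicamycin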
XBP1 UPR activ: adaptive UPR (XBP1) activation; CHO-XBP1 luciferase reporter, IRE1-XBP1 UPR activation, luminescence; percent of tunicamycin response, DMSO as zero; 330,000 compounds, 0.33% hits; activation, % at 20 µM; AID 463104;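 active means versus positive control, 20 µM dose yields 30% or more activation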;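 further: 100% = tunicamycin at 10 µg/mL and 0% = DMSO only wells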
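Material: CHO-XBP1 cells stably carrying IRE1-XBP1-driven luciferase reporter | Medium: F12 with 10% serum | Compound dosing: 20 µM single concentration, DMSO 1% | Incubation: Overnight seeding at 37 °C, 6 h compound treatment at 37 °C | Detection: Steady-Glo luminescence read | Read-out basis: % activation of reporter signal versus tunicamycin and DMSO controls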
tim23-1 inh: tim23-1 yeast growth inhibition. S. cerevisiae tim23-1 growth, BacTiter-Glo luminescence, 24 h. inhibition, % at 20 µM. 330,000 compounds, 1.3% hits. AID 463212;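 active means growth inhibition of the mutant yeast at or above 50%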;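 further: temperature-sensitive mutant grown at 25 °C; plate controls were DMSO-treated mutant yeast for no effect and medium wells lacking yeast for full effect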
tim10-1 inh: growth inhibitors of tim10-1 mutant yeast | S. cerevisiae tim10-1 ts strain growth, BacTiter-Glo, 24 h | inhibition, % at 20 µM | 330,000 compounds, 2.2% hits | AID 463190;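 active means inhibition of at least 40%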;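 further: mutant grown at 25 °C; 0% = DMSO wells with yeast and 100% = wells holding no yeast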
TIM10 inh: TIM10 yeast growth inhibition; S. cerevisiae TIM10 strain growth, BacTiter-Glo luminescence, 24 h; AID 463195; 330,000 compounds, 1.4% hits; inhibition, % at 10 µM;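 active means inhibition of 40% or more at the single tested concentration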;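 further: wild-type TIM10 isogenic control strain grown at permissive 25 °C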
tim10-1 conf: tim10-1 yeast growth inhibition, confirmed | 7,400 compounds, 56% hits | AID 463213 | inhibition, % at 20 µM | shares compounds with tim10-1 inh | S. cerevisiae tim10-1 ts strain growth, BacTiter-Glo, 24 h;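 active means inhibition of yeast growth at or above a set limit in either of two repeat tests at 20 µM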;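 further: tim10-1 mutant grown at permissive 25 °C to find synthetic lethal compounds; 0% = DMSO yeast wells and 100% = medium wells without yeast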
TIM10 conf: TIM10 yeast growth inhibition, confirmed | 4,600 compounds, 63% hits | inhibition, % at 10 µM | shares compounds with TIM10 inh | S. cerevisiae tim10 strain growth, BacTiter-Glo luminescence, 24 h;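 active means inhibition of yeast growth at or above a set limit in either of two replicates at 10 µM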;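 further: this counterscreen used the strain with wild-type TIM10; 0% = yeast with DMSO and 100% = medium wells lacking yeast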
tim23-1 conf: tim23-1 yeast growth inhibition, confirmed. shares compounds with tim23-1 inh. S. cerevisiae tim23-1 growth, BacTiter-Glo luminescence, 24 h. inhibition, % at 20 µM. 4,400 compounds, 83% hits. AID 463218;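 active means inhibition above about 39% in either of two replicate wells at 20 µM, limit read from the data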;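 further: temperature-sensitive tim23-1 mutant grown at 25 °C; 0% = DMSO wells with yeast and 100% = medium wells without yeast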
Active calls of the source: *; . = no result shown.

SMILES	UPR CHOP act	XBP1 UPR activ	tim23-1 inh	tim10-1 inh	TIM10 inh	tim10-1 conf	TIM10 conf	tim23-1 conf
CCCCCCn1c2c(c(=N)c3c1CCC3)CCC2	-2.4	-2.0	28.9	3.7	3.2	.	.	.
COc1cccc(/C=C2\SC(=S)N(CCCC(=O)N3CCCC3)C2=O)c1	1.3	-3.6	57.9*	41.9*	33.0	23.4	.	51.4*
C[C@@H]1CC=C[C@@H]2[C@H]1C(=O)N(Cc1ccccc1)[C@H]2c1cccc(Br)c1	2.5	-1.7	43.8	25.9	6.6	.	.	.
C=CCn1c(O)c(C2=c3ccccc3=NC2=O)c2ccccc21	-11.5	-13.4	-2.4	-146.2	11.8	.	.	.
Cc1ccc(NC(=O)c2ccc3ccccc3n2)nc1	3.6	1.0	43.3	52.1*	70.2*	36.0*	74.4*	.
Fc1ccc(Nc2nnc(C(F)(F)F)s2)cc1Cl	0.1	11.4	77.2*	68.8*	55.8*	83.5*	41.6*	85.2*
Cc1cc(Nc2ccccc2)nc(NCc2ccccc2)n1	5.7	2.4	14.2	1.8	21.5	.	.	.
COc1ccc(/C(N)=N/OC(=O)c2ccc3c(c2)OCO3)cc1OC	5.1	9.2	59.5*	69.1*	47.0*	75.0*	46.1*	56.1*
CCOC(=O)c1ccc(NS(=O)(=O)c2ccc(Cl)nc2)cc1	0.5	-2.2	12.8	4.0	16.4	.	.	.
OCCCNc1nc(-c2ccc(Cl)cc2)nc2ccccc12	-0.2	0.3	59.7*	43.3*	33.7	27.1	.	30.8
CCn1c2ccccc2c2cc(/C(C)=N/O)ccc21	1.1	-0.8	74.7*	61.3*	42.3*	55.5*	45.2*	83.9*
Cc1ccc(NC(=O)COC(=O)c2ccccc2Nc2ccccc2)cc1	0.4	-1.2	10.6	-5.4	5.3	.	.	.
CN(C)c1ncc(S(=O)(=O)c2ccc(Cl)cc2)c(-c2ccccc2)n1	0.1	-0.7	31.2	19.0	19.1	.	.	.
COC(=O)C1=C(C)N(c2ccc(C(=O)OC)cc2)C(=O)C1	-1.8	-2.1	8.8	32.6	8.6	.	.	.
NC(=O)c1c(NC(=O)c2cccs2)sc2c1CCCCCC2	5.6	7.2	58.8*	46.2*	22.7	11.6	.	58.5*
Cc1nn(-c2ccccc2)c2c1C1(C(=O)N3c4c(cccc41)C(C)CC3(C)C)C(C#N)=C(N)O2 (stereo not drawn)	1.6	-4.5	68.7*	74.7*	51.9*	72.8*	42.8*	77.8*
COc1ccc(C(=O)OCCCOC(=O)c2ccc(OC)cc2OC)c(OC)c1	0.2	-5.7	13.6	-5.7	-10.2	.	.	.
COc1ccc(Br)cc1C(=O)Nc1ccccc1N1CCCC1	0.1	-1.9	31.0	18.5	23.3	.	.	.
CCOC(=O)N1CCN(c2ncnc3scc(-c4ccc(Cl)cc4)c23)CC1	2.2	-2.8	57.1*	45.8*	32.0	40.2*	.	43.6*
O=C(CSc1ccc2nnc(-c3ccc(F)cc3)n2n1)N1CCCc2ccccc21	-0.6	-4.3	-5.4	11.3	-18.6	.	.	.
Cc1sc(N)nc1-c1ccc(Oc2ccccc2)cc1	7.4	-0.4	69.3*	40.3*	29.1	50.5*	.	57.0*
CCOC(=O)/C(C#N)=C1\C(=O)N(Cc2ccccc2)c2ccccc21	-1.9	-0.4	52.7*	42.6*	31.4	30.4	.	53.2*
O=C(N/N=C/c1ccc(Br)cc1)c1ccccc1-n1cccc1	-2.6	-1.0	54.1*	42.4*	36.7	37.0*	.	51.1*
O=c1c2ccccc2nc2c3ccccc3c(NCc3cccnc3)nn12	1.2	1.0	24.4	53.9*	49.1*	63.9*	51.1*	.
O=C(NC12CC3CC(CC(C3)C1)C2)c1ccc([N+](=O)[O-])o1	22.5	0.1	63.8*	57.2*	34.2	66.8*	.	51.2*
SMILES	UPR CHOP act	XBP1 UPR activ	tim23-1 inh	tim10-1 inh	TIM10 inh	tim10-1 conf	TIM10 conf	tim23-1 conf
CCOc1ccccc1N1CCN(C(=O)CCNS(=O)(=O)c2ccccc2F)CC1	-0.1	-2.0	-11.6	-2.4	-4.6	.	.	.
CCOC(=O)C1(Cc2ccc(OC)cc2)CCN(C(=O)[C@@H]2CCCN2C(C)=O)CC1	2.3	0.7	4.9	-7.1	-2.7	.	.	.
O=C(COc1ccc(Br)cc1Cl)NC(=O)NC1CCCC1	6.7	2.9	56.0*	41.5*	25.8	40.9*	.	54.6*
O=C(c1cc2ccccc2cc1O)N1CCN(c2ccccc2O)CC1	1.0	1.2	20.5	21.6	13.1	.	.	.
CN(C)c1nc(N/N=C/c2ccccc2O)nc(Nc2ccc(F)cc2)n1	1.4	-3.1	58.6*	47.3*	18.8	37.5*	.	67.0*
COc1ccc2oc(C(=O)N3CCN(S(=O)(=O)c4ccc(F)cc4)CC3)c(C)c2c1	0.1	-2.1	32.6	18.5	19.1	.	.	.
CCOC(=O)[C@H]1[C@H]2COc3ccc(C)cc3[C@@H]2N2C(=O)CN(CC3CCCO3)C(=O)[C@@]12C (stereo partly drawn)	-1.5	-1.0	-6.8	3.8	2.0	.	.	.
O=S(=O)(NC12CC3CC(CC(C3)C1)C2)c1ccc(F)cc1	-1.8	0.1	55.0*	47.8*	12.1	29.9*	.	48.8*
CC(C)c1c(C(=O)N/N=C/c2ccc3c(c2)OCO3)nnn1-c1nonc1N	0.9	0.2	18.6	11.1	1.8	.	.	.
CC1CC2(CCCCC2)N2C(=O)C(=O)c3cccc1c32 (stereo not drawn)	-0.9	3.4	69.1*	42.1*	28.7	52.2*	.	78.8*
Cc1ccc(Cl)cc1N1CCN(S(=O)(=O)c2c(C)[nH]c(C)c2C(=O)N2CCCCC2)CC1	-2.1	-3.9	18.6	22.7	11.5	.	.	.
Cc1[nH]c2ccccc2c1N=Nc1ccc(F)cc1	3.6	5.2	70.2*	62.7*	29.8	29.5	.	-87.8
CC(C)=CCc1c(O)cc2c(=O)c3ccc(O)cc3oc2c1O	6.1	18.1	45.6	18.4	29.8	.	.	.
COc1ccc(CNC(=O)c2c(C)oc3c2C(=O)c2ccccc2C3=O)cc1	6.9	2.8	88.6*	83.3*	56.5*	73.8*	68.1*	86.0*
C(=N\Nc1nc(Nc2ccccc2)nc(N2CCCCC2)n1)/c1ccco1	3.8	1.0	46.7	49.8*	48.1*	31.2	37.3*	.
COc1ccc(CCN(CC(=O)NCc2ccc(F)cc2)C(=O)c2snc(C(N)=O)c2N)cc1OC	0.3	-3.5	-5.8	-3.3	-15.0	.	.	.
COc1ccc(-c2n[nH]c(C)c2-c2cnn(-c3ccccc3)c2)c(O)c1	0.3	1.7	59.9*	51.3*	50.0*	41.7*	44.0*	49.8*
